For experiment [1], the system named is Rattus norvegicus. Nature of the experiment: In vivo evaluation for the percentage decrease in blood pressure at 135 umol/kg administered through oral route in spontaneously hypertensive rats and observed for 6-12 h. The class given is functional. The method, boiled down:
(§1)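 Male spontaneously hypertensive rats, 15 weeks old, dosed by oral gavage at 135 μmol/kg. Blood pressure recorded directly via an indwelling abdominal aortic catheter exteriorized in the intrascapular region. Sampled over 20-s intervals every 5 min for 24 h. Value is the maximum percent fall in systolic pressure from predrug control within the stated period, mean of five rats.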

Experiment [2] can be described thus: In Vitro evaluation for the affinity for the diltiazem receptor in isolated guinea pig skeletal muscle microsomal preparations by inhibiting [3H]diltiazem binding. Format: microsomes, Cavia porcellus, Muscle tissue. The method, boiled down: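 Membranes from male guinea pig (350–450 g) hind-limb muscle, mainly quadriceps and gastrocnemius, in 50 mM Tris-HCl. 125–250 μg protein incubated with [3H]-d-cis-diltiazem and competing drug, 250 μL final, 30 °C for 1 h. Rapid GF/B filtration and scintillation counting. Nonspecific binding defined with 100 μM unlabeled diltiazem. Kd calculated from concentration–response curves for inhibition of specific binding; ±SEM.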

In experiment [3] the test system is Rattus norvegicus. Nature of the experiment: In vivo evaluation for the percentage decrease in blood pressure at 135 umol/kg administered through oral route in spontaneously hypertensive rats and observed for 0-6 h. The class given is functional. The method, boiled down:
as §1

Experiment [4] concerns Rattus norvegicus. Nature of the experiment: In vivo evaluation for the percentage decrease in blood pressure at 270 umol/kg administered through oral route in spontaneously hypertensive rats and observed for 12-18 h. The class given is functional.
The species entered for a further experiment is Oryctolagus cuniculus. Nature of the experiment: Vasorelaxant effects in circumferential strips of potassium-depolarized rabbit aorta. (IC50 in rabbit aorta strips contracted with KCl(95% confidence interval)). Format: functional, organism-based. Particulars: Oryctolagus cuniculus, Aorta. The method, boiled down:
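Circumferential strips of rabbit thoracic aorta, contracted by depolarization with 100 mM KCl, then exposed to various concentrations of compound.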

pIC50, pKd: −log10 of the molar value.

One may read the pKd as the negative decadic logarithm of the Kd, by convention in mol/L. Higher therefore signals a low Kd. The term pIC50 denotes the IC50 on a negative log10 scale, so that one unit is a factor of ten. A lower pIC50 goes with a large IC50. As for `COc1ccc([C@@H]2Cc3ccccc3N(CCN(C)C)C(=O)[C@@H]2OC(C)=O)cc1.Cl`, the Decrease is given as 8% in the experiment on Rattus norvegicus [1], 8% with Rattus norvegicus [3] and 13% in the experiment on Rattus norvegicus [4]. In experiment [2], this compound had a negative-log Kd (pKd) of 5.29. The compound further had a pIC50 in the experiment listed under Oryctolagus cuniculus of 5.33.

These data come from ChEMBL document CHEMBL1125382, “Benzazepinone calcium channel blockers. 2. Structure-activity and drug metabolism studies leading to potent antihypertensive agents. Comparison with benzothiazepinones” (J Med Chem, 1992).
